In ChEMBL document CHEMBL1240506, “Identification and development of novel inhibitors of Toxoplasma gondii enoyl reductase” (J Med Chem, 2010):
In brackets after ≈: the same amount, converted by molar mass. Activity calls are given as the source filed them. No cut-off for these calls is given here.

What was measured:
Toxoplasma gondii [1] = assay: Antiparasitic activity against Toxoplasma gondii RH infected in ip dosed CD1 mouse; type: functional, organism-based
How it was run: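 CD1 mice were infected intraperitoneally with 2000 RH (Type 1) parasites, a lethal inoculum. Inhibitors were given intraperitoneally at 10mg/kg. Read-outs were peritoneal parasite burden by microscopy at day 5 and survival up to day 5 post-infection. There were 6 mice per group.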

CYP3A4 = CYP3A4 (Homo sapiens, UniProt P08684); assay: Inhibition of CYP3A4 at 10 uM; type: ADME
How it was run: (§1)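 Inhibition was measured against recombinant CYP450 isozymes 2C9, 2D6 and 3A4, each with compound at 10μM, and reported as percent inhibition.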

[2] = Metabolic stability in human liver microsome assessed as compound remaining after 60 mins; type: ADME; settings: liver microsomes, read-out: INH
How it was run: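 Compounds were incubated with pooled human liver microsomes for 60 minutes, and the percentage of parent compound remaining was measured.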

HFF [3] = assay: Toxicity to HFF at highest concentration; type: cell-based; settings: human
How it was run: (§2)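 Host-cell toxicity was tested on non-confluent fibroblast monolayers by 3H-thymidine incorporation, alongside visual inspection of monolayer integrity. Testing ran simultaneously with the parasite inhibition assay, and the highest concentration tested was scored.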

HFF [4] = assay: Toxicity to HFF; type: cell-based; settings: human; how it was run: as §2
CYP2D6 = CYP2D6 (Homo sapiens, UniProt P10635); assay: Inhibition of CYP2D6 at 10 uM; type: ADME; how it was run: as §1
CYP2C9 = CYP2C9 (Homo sapiens, UniProt P11712); assay: Inhibition of CYP2C9 at 10 uM; type: ADME; how it was run: as §1
[5] = target: T1, Enoyl-acyl carrier reductase (Toxoplasma gondii, UniProt Q6UCJ9); assay: Inhibition of Toxoplasma gondii enoyl reductase
T1 sequence (Q6UCJ9 whole entry): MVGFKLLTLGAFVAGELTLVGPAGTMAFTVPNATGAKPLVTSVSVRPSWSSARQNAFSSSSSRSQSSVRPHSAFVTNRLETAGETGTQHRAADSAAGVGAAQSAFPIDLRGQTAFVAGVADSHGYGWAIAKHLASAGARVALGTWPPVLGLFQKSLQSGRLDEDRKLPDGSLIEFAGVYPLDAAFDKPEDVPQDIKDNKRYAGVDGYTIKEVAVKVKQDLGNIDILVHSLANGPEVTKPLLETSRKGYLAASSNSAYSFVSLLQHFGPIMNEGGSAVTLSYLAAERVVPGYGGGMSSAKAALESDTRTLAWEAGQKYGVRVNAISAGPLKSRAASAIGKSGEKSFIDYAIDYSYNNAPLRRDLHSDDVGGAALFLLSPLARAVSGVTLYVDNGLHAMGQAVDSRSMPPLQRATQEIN
How it was run: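 Recombinant TgENR (20 nM) was assayed in 100 mM Na/K phosphate pH 7.5, 150 mM NaCl and 100 μM NADH. Compounds were added in DMSO (2% final), and reactions were started at 25°C with 100 μM crotonyl-CoA. NADH consumption was followed at 340 nm.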

Toxoplasma gondii [6] = assay: Antiparasitic activity against Toxoplasma gondii infected in HFF after 24 hrs by [3H]uracil incorporation assay; type: functional
How it was run: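 Human foreskin fibroblasts were infected with T. gondii tachyzoites and given 1 h to invade before inhibitors were added. Cultures ran 3 days, then 3H-uracil was added for a further day. Parasite growth was read as uracil incorporation by liquid scintillation counting. MIC50 and MIC90 are the concentrations giving 50% and 90% growth inhibition. There were 6 replicate samples per group.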

Chain of CYP3A4 (P08684 whole entry): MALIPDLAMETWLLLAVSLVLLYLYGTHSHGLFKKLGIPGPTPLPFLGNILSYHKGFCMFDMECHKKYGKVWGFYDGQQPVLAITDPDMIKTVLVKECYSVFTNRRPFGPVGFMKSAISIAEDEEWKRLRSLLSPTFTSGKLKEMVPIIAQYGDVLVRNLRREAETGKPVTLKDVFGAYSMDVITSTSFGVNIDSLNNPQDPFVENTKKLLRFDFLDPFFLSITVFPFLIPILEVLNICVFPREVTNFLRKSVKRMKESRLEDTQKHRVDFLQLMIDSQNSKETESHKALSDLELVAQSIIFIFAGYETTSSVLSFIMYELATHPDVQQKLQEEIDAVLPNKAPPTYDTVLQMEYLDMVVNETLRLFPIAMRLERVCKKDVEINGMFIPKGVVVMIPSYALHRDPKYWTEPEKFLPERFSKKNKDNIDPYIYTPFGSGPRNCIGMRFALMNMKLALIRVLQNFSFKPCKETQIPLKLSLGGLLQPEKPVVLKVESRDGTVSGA
Chain of CYP2D6 (P10635 whole entry): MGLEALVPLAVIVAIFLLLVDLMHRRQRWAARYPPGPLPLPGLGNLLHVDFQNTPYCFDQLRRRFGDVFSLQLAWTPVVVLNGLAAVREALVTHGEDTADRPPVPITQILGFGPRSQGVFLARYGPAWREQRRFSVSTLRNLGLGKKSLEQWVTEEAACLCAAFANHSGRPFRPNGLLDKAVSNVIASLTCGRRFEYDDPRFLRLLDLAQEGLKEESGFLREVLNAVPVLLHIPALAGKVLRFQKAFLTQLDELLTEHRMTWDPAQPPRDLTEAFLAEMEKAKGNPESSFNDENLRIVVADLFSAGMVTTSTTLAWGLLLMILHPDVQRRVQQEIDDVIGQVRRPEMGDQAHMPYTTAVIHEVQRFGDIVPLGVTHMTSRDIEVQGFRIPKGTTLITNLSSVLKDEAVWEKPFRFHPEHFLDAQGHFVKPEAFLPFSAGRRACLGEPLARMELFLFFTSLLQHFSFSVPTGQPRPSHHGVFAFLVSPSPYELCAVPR
Chain of CYP2C9 (P11712 whole entry): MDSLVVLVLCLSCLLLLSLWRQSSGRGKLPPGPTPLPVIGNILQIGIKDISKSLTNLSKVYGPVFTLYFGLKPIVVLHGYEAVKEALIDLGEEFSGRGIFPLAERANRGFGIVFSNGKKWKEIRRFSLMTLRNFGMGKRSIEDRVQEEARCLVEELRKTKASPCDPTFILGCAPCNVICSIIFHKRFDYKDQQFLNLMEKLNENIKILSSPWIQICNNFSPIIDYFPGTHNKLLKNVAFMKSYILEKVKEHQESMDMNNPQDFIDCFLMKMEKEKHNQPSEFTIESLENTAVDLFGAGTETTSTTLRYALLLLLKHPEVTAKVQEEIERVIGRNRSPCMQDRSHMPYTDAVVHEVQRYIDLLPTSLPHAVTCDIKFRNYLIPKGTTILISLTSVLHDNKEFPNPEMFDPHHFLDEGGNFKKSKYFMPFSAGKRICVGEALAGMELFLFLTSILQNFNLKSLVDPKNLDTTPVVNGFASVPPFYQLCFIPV

CCCc1ccc(Oc2ccc(C#N)cc2Cl)c(O)c1
Activity (Toxoplasma gondii [1]): Active
inhibition at 10 µM (CYP3A4): < 22%
remaining at 1 h [2]: 45.1%
Activity (HFF [3]): Non-toxic
Activity (HFF [4]): 5 µM
inhibition at 10 µM (CYP2D6): < 22%
inhibition at 10 µM (CYP2C9): > 85%
IC50 [5]: < 20 nM
MIC50 (Toxoplasma gondii [6]): 3 µM (≈ 0.863 µg/mL)
MIC90 (Toxoplasma gondii [6]): 5 µM (≈ 1.44 µg/mL)
